# Test results published in ChEMBL document CHEMBL3856208, “Lupane and 18α-oleanane derivatives substituted in the position 2, their cytotoxicity and influence on cancer cells” (Eur J Med Chem, 2016).
# What was measured:
# [1] = Cytotoxicity against human CCRF-CEM cells after 72 hrs by MTS assay; type: functional, cell-based
# Outline: (§1)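 Cells seeded at 25000–35000 cells/mL, compounds from DMSO dosed at time zero as four-fold dilutions. Exposure 72 h at 37 °C, 5% CO2, with MTS added for 1–4 h and OD read at 490 nm. Survival expressed as % of mean control OD, with IC50 from dose-response curves. Run as technical duplicates in at least three biological replicates.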
# [2] = Cytotoxicity against human CEM/DNR cells after 72 hrs by MTS assay; type: functional, cell-based; outline: as §1
# [3] = Cytotoxicity against human K562 cells after 72 hrs by MTS assay; type: functional, cell-based; conditions: K562, 72 h; outline: as §1
# [4] = Cytotoxicity against human K562-TAX cells after 72 hrs by MTS assay; type: functional, cell-based; outline: as §1
# [5] = Cytotoxicity against human A549 cells after 72 hrs by MTS assay; type: functional, cell-based; conditions: A549, 72 h; outline: as §1
# [6] = Cytotoxicity against human HCT116 cells after 72 hrs by MTS assay; type: functional, cell-based; conditions: HCT-116, 72 h; outline: as §1
# [7] = Cytotoxicity against p53 deficient human HCT116 cells after 72 hrs by MTS assay; type: functional, cell-based; conditions: HCT-116, 72 h; outline: as §1
# [8] = Cytotoxicity against human U2OS cells after 72 hrs by MTS assay; type: functional, cell-based; outline: as §1
# [9] = Cytotoxicity against human BJ cells after 72 hrs by MTS assay; type: toxicity, cell-based; outline: as §1
# [10] = Cytotoxicity against human MRC5 cells after 72 hrs by MTS assay; type: toxicity, cell-based; outline: as §1
# [11] = Therapeutic index, ratio of IC50 for human BJ cells to IC50 for human CCRF-CEM cells; type: cell-based; conditions: BJ cells versus CCRF-CEM cells, read-out: Ratio IC50
# [12] = Therapeutic index, ratio of IC50 for human MRC5 cells to IC50 for human CCRF-CEM cells; type: cell-based; conditions: MRC5 cells versus CCRF-CEM cells, read-out: Ratio IC50
SMILES,IC50 [1],IC50 [2],IC50 [3],IC50 [4],IC50 [5],IC50 [6],IC50 [7],IC50 [8],IC50 at 72 h [9],IC50 at 72 h [10],selectivity ratio [11],selectivity ratio [12]
CC1(C)CC[C@]23CC[C@]4(C)[C@H](CC[C@@H]5[C@@]6(C)C[C@H](NC(=O)CCC(=O)O)[C@H](O)C(C)(C)[C@@H]6CC[C@]54C)[C@H]2[C@H]1OC3,> 50 µM,–,–,–,–,–,–,–,–,–,–,–
CC1(C)CC[C@]23CC[C@]4(C)[C@H](CC[C@@H]5[C@@]6(C)CCC(=O)C(C)(C)[C@@H]6CC[C@]54C)[C@H]2[C@H]1OC3,> 50 µM,–,–,–,–,–,–,–,–,–,–,–
CC(C)[C@@H]1CC[C@]2(C(=O)O)CC[C@]3(C)[C@H](CC[C@@H]4[C@@]5(C)C=C(N)C(=O)C(C)(C)[C@@H]5CC[C@]43C)[C@@H]12,26.6 to 27 µM,33.9 µM,> 50 µM,20.1 µM,> 50 µM,> 50 µM,> 50 µM,> 50 µM,> 50 µM,> 50 µM,> 1.9,> 1.9
CC1(C)CC[C@]23CC[C@]4(C)[C@H](CC[C@@H]5[C@@]6(C)CC7=C(OCCS7)C(C)(C)[C@@H]6CC[C@]54C)[C@H]2[C@H]1OC3,> 50 µM,–,–,–,–,–,–,–,–,–,–,–
C=C(C)[C@@H]1CC[C@]2(C(=O)O)CC[C@]3(C)[C@H](CC[C@@H]4[C@@]5(C)CCC(=O)C(C)(C)[C@@H]5CC[C@]43C)[C@@H]12 [BETUNOLIC ACID],14 µM,–,–,–,–,–,–,–,–,–,–,–
CC(C)[C@@H]1CC[C@]2(C(=O)O)CC[C@]3(C)[C@H](CC[C@@H]4[C@@]5(C)CC([N+](=O)[O-])=C(O)C(C)(C)[C@@H]5CC[C@]43C)[C@@H]12,31.8 to 32 µM,36.1 µM,10.1 µM,20.6 µM,31.3 µM,> 50 µM,> 50 µM,> 50 µM,> 50 µM,> 50 µM,> 1.6,> 1.6
CC1(C)CC[C@]23CC[C@]4(C)[C@H](CC[C@@H]5[C@@]6(C)C=C(NC7=C[C@]8(C)[C@H]9CC[C@@H]%10[C@@H]%11[C@H]%12OC[C@@]%11(CCC%12(C)C)CC[C@@]%10(C)[C@]9(C)CC[C@H]8C(C)(C)C7=O)C(=O)C(C)(C)[C@@H]6CC[C@]54C)[C@H]2[C@H]1OC3,> 50 µM,–,–,–,–,–,–,–,–,–,–,–
CC(C)[C@@H]1CC[C@]2(C(=O)O)CC[C@]3(C)[C@H](CC[C@@H]4[C@@]5(C)CCC(=O)C(C)(C)[C@@H]5CC[C@]43C)[C@@H]12 [DIHYDROBETULONIC ACID],4 µM,–,–,–,–,–,–,–,–,–,–,–
CC(C)[C@@H]1CC[C@]2(C(=O)O)CC[C@]3(C)[C@H](CC[C@@H]4[C@@]5(C)CC(Br)C(=O)C(C)(C)[C@@H]5CC[C@]43C)[C@@H]12 (stereo not given in full),2 µM,–,–,–,–,–,–,–,–,–,–,–
CC1(C)CC[C@]23CC[C@]4(C)[C@H](CC[C@@H]5[C@@]6(C)CC[C@H](O)C(C)(C)[C@@H]6CC[C@]54C)[C@H]2[C@H]1OC3 [ALLOBETULIN],> 50 µM,–,–,–,–,–,–,–,–,–,–,–
CC1(C)CC[C@]23CC[C@]4(C)[C@H](CC[C@@H]5[C@@]6(C)C[C@@H](N=[N+]=[N-])[C@H](O)C(C)(C)[C@@H]6CC[C@]54C)[C@H]2[C@H]1OC3,> 50 µM,–,–,–,–,–,–,–,–,–,–,–
CC1(C)CC[C@]23CC[C@]4(C)[C@H](CC[C@@H]5[C@@]6(C)CC(Br)C(=O)C(C)(C)[C@@H]6CC[C@]54C)[C@H]2[C@H]1OC3 (stereo not given in full),> 50 µM,–,–,–,–,–,–,–,–,–,–,–
CC(C)[C@@H]1CC[C@]2(C(=O)O)CC[C@]3(C)[C@H](CC[C@@H]4[C@@]5(C)CC(N=[N+]=[N-])C(=O)C(C)(C)[C@@H]5CC[C@]43C)[C@@H]12 (stereo not given in full),17 to 17.5 µM,16 µM,14.2 µM,10.6 µM,25.7 µM,> 50 µM,> 50 µM,48.9 µM,> 50 µM,> 50 µM,> 2.9,> 2.9
CC(C)[C@@H]1CC[C@]2(C(=O)O)CC[C@]3(C)[C@H](CC[C@@H]4[C@@]5(C)C=C(NC6=C[C@]7(C)[C@H]8CC[C@@H]9[C@H]%10[C@H](C(C)C)CC[C@]%10(C(=O)O)CC[C@@]9(C)[C@]8(C)CC[C@H]7C(C)(C)C6=O)C(=O)C(C)(C)[C@@H]5CC[C@]43C)[C@@H]12,26.6 to 27 µM,33.9 µM,> 50 µM,20.1 µM,> 50 µM,> 50 µM,> 50 µM,> 50 µM,> 50 µM,> 50 µM,> 1.9,> 1.9
CC(=O)NC1C[C@]2(C)[C@H]3CC[C@@H]4[C@H]5[C@H]6OC[C@@]5(CCC6(C)C)CC[C@@]4(C)[C@]3(C)CC[C@H]2C(C)(C)C1=O (stereo not given in full),32 to 32.2 µM,> 50 µM,32.4 µM,> 50 µM,> 50 µM,42.9 µM,38.7 µM,> 50 µM,> 50 µM,21.6 µM,> 1.1,> 1.1
